Data on 2 compounds can be found in publication PMC5901702 (Journal of biomolecular screening, 2012).

Assay [1] addresses T1, rat IDE (Rattus norvegicus, UniProt P35559).
T1 sequence (P35559 1-1019): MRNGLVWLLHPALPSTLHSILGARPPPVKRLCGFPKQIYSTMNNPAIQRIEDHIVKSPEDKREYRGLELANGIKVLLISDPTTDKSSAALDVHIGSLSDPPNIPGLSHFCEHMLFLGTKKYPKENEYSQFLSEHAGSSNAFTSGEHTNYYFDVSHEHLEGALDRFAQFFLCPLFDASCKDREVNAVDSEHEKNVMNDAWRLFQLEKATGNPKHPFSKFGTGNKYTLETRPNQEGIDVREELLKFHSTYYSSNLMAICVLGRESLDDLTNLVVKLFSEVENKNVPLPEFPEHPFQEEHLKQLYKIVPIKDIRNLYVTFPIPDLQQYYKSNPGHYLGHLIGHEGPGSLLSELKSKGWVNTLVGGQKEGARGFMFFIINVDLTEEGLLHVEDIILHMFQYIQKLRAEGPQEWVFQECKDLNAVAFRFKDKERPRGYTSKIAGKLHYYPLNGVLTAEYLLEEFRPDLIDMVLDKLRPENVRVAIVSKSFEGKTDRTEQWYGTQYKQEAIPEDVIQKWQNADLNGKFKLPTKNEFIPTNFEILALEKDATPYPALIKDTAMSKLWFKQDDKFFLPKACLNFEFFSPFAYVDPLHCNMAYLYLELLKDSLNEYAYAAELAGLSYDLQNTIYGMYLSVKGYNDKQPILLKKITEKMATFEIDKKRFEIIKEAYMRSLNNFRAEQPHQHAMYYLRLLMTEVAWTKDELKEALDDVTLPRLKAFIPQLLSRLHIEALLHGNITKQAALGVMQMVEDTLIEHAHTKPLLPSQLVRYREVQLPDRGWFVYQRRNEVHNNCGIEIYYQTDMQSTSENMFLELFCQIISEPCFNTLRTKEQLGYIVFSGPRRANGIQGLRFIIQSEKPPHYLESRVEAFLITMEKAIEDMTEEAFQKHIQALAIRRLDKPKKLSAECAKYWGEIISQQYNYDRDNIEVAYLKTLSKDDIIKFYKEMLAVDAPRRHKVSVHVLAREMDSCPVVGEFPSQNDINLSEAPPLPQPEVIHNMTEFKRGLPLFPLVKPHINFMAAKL
As to the kind of experiment: ATP effect on rat IDE activity and activators. It counts as biochemical. The gist of the method: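 Rat IDE (87.7 nM) with 50 µM a-factor–based internally quenched fluorogenic substrate in 50 mM Tris pH 7.5 containing BSA and 1 mM ATP. Compounds were used at optimal levels taken from Tris/BSA dose-response curves. ATP titration (0–10 mM) was also run in 0.1 M KPi pH 7.6 or Tris/BSA. Activity is % of water- or DMSO-treated control, n = 4.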

The target in assay [2] is T1, rat IDE. Nature of the assay: Native PAGE mobility shift of rat IDE. In kind it is binding. Particulars: ATP 3 mM. The gist of the method: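 Rat IDE was preincubated 60 min at 37 °C with compound (100 µM) or ATP (3 mM). It was mixed 1:1 with 2× native sample buffer (0.6 M Tris-HCl pH 6.8, 20% glycerol, bromophenol blue), run on 10% native PAGE at 4 °C and silver-stained.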

Assay [3] deals with T1, rat IDE. Nature of the assay: Dose-response of rat IDE activation. In kind it is biochemical. Particulars: rat IDE activation, a-factor–based substrate. In outline:
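Rat IDE (10 µg/mL) in 0.1 M KPi pH 7.6 was preincubated 10 min at 37 °C with activator (up to 1 mM), then mixed 1:1 with a-factor–based fluorogenic substrate (50 µM final). Fluorescence (320 ex) was read over 60 min and rate taken from the 15–30 min window. Baseline was subtracted and rates normalized to trypsin/pronase E full digestion. AC50 came from best-fit curves, or [Max]50 where the curve was not sigmoidal.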

In the case of `Nc1ncnc2c1ncn2[C@@H]1O[C@H](COP(=O)(O)OP(=O)(O)OP(=O)(O)O)[C@@H](O)[C@H]1O` [ATP, adenosine triphosphate, reference compound], the “ATP-dependent activation of IDE” value at rat IDE [1] (KPi buffer, assay conditions used for HTS) is listed as “not observed”. For the same compound, on rat IDE [1] (Tris/BSA buffering system), the maximum activating concentration result is on record as “approximately 1 mM”. Further, the “native PAGE mobility shift of IDE” value on rat IDE [2] was “did not observe a mobility shift”.

Take `Cc1ccc(C(=O)Nc2ccc(S(=O)(=O)O)c3cc(S(=O)(=O)O)cc(S(=O)(=O)O)c23)cc1NC(=O)c1cccc(NC(=O)Nc2cccc(C(=O)Nc3cc(C(=O)Nc4ccc(S(=O)(=O)O)c5cc(S(=O)(=O)O)cc(S(=O)(=O)O)c45)ccc3C)c2)c1` [suramin, reference compound]: the dose-response profile entry at rat IDE [3] is given as “hormetic response”.
